Source: article PMC10061536 (ACS Omega, 2023)
≈ marks a conversion by molar mass, not a printed value.

Legend:
α-amylase = assay: α-Amylase inhibition assay; format: biochemical; conditions: for IC50: read-out: IC50 ± SEM, α-amylase inhibition
[1] = target: Bovine serum albumin (BSA)-glucose model (Bos taurus, UniProt P02769); assay: In vitro anti-glycation assay, BSA-glucose model; format: biochemical; conditions: for inhibition at 100 ppm / inhibition at 200 ppm / inhibition at 400 ppm / inhibition at 600 ppm / inhibition at 800 ppm / inhibition at 1000 ppm: read-out: % age antiglycation inhibition
Sequence of Bovine serum albumin (BSA)-glucose model (P02769 25-607): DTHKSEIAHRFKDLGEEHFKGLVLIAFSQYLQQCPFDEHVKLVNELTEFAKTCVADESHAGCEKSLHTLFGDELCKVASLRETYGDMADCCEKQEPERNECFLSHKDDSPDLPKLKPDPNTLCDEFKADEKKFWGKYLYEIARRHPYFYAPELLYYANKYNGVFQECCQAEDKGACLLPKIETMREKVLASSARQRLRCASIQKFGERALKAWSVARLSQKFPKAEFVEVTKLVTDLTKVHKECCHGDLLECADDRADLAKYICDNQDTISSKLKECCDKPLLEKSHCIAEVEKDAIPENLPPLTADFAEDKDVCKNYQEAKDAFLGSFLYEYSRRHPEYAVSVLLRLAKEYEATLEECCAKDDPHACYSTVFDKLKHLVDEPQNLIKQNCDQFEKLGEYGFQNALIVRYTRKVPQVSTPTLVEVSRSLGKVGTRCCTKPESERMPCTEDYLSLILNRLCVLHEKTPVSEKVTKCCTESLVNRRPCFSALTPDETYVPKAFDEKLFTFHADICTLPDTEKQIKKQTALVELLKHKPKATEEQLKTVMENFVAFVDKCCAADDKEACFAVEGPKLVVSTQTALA
How it was run: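 Glycation is read by measuring the fluorescence of glycated products on a spectrofluorometer.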

[2] = DPPH radical scavenging assay; conditions: for IC50: read-out: IC50 (mM ± SEM), DPPH scavenged by 50%
How it was run: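 Radical scavenging of DPPH by the test compound, with ascorbic acid as the reference.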

glycation [3] = conditions: read-out: IC50, antiglycation; cited from earlier work
glycation [4] = conditions: cited from earlier work

Row | SMILES | % age α-amylase inhibition (α-amylase; 1 μM) | % age α-amylase inhibition (α-amylase; 5 μM) | % age α-amylase inhibition (α-amylase; 10 μM) | IC50 (α-amylase) | inhibition at 100 ppm [1] | inhibition at 200 ppm [1] | inhibition at 400 ppm [1] | inhibition at 600 ppm [1] | inhibition at 800 ppm [1] | inhibition at 1000 ppm [1] | % age antioxidant potential ([2]; 3 mM) | % age antioxidant potential ([2]; 6 mM) | % age antioxidant potential ([2]; 9 mM) | % age antioxidant potential ([2]; 12 mM) | % age antioxidant potential ([2]; 15 mM) | IC50 [2] | also measured
1 | Fc1ccc(-c2csc(NN=Cc3ccc[nH]3)n2)cc1 [3m, 2-(2-((1H-Pyrrol-2-yl)methylene)hydrazinyl)-4-(4-fluorophenyl)thiazole] | 42.76% | 52.79% | 63.94% | 6.66 ± 0.13 µM | 76.8% | 78.8% | 82.5% | 84% | 86.1% | 88.8% | 0.00% | 0.00% | 0.00% | 15.13% | 31.05% |  | percentage antioxidant potential ([2]; at tested concentrations, IC50 not calculated): less than 50%
2 | Fc1ccc(-c2csc(NN=Cc3cccs3)n2)cc1 [3n, 4-(4-Fluorophenyl)-2-(2-(thiophen-2-ylmethylene)hydrazinyl)thiazole] | 51.64% | 64.48% | 71.83% | 5.77 ± 0.05 µM | 79.3% | 81% | 82.1% | 83% | 85.8% | 87.8% | 0.00% | 12.72% | 30.39% | 45.47% | 59.36% | 13.86 ± 0.04 mM | 
3 | CSc1ccccc1C=NNc1nc(-c2ccc(F)cc2)cs1 [3o, 4-(4-Fluorophenyl)-2-(2-(2-(methylthio)benzylidene)hydrazinyl)thiazole] | 33.07% | 43.03% | 57.18% | 7.69 ± 0.18 µM | 83.7% | 84.2% | 85.5% | 86.4% | 88.2% | 89.5% | 0.00% | 7.68% | 18.22% | 30.15% | 53.73% | 18 ± 0.27 mM | 
4 | N=C(N)NN [amino guanidine, reference compound] |  |  |  |  |  |  |  |  |  |  |  |  |  |  |  |  | % age antiglycation inhibition ([1]; 100 ppm): 85.190%; % age antiglycation inhibition ([1]; 200 ppm): 86.141%; % age antiglycation inhibition ([1]; 400 ppm): 87.143%; % age antiglycation inhibition ([1]; 600 ppm): 88.011%; % age antiglycation inhibition ([1]; 800 ppm): 88.866%; % age antiglycation inhibition ([1]; 1000 ppm): 89.657%; IC50 (glycation [3]): 25.5 ± 0.337 µM; IC50, antiglycation (glycation [4]): 394 ± 1 µg/mL (≈ 5.32 mM)
